Experimental data as given in ChEMBL document CHEMBL1800048, “Gambogic acid, a natural product inhibitor of Hsp90” (J Nat Prod, 2011).
Calls of active or inactive are those of the source. No cut-off for these calls is given here.

Experiments:
[1] = target: T1, Hsp90 co-chaperone Cdc37 (Homo sapiens) (UniProt Q16543); experiment: Inhibition of Cdc37 interaction with heme-regulated [35S]His-tagged eIF2alpha K199R mutant kinase in reticulocyte lysate assessed as coadsorbed Cdc37 at 80 uM after 40 mins by SDS-PAGE and Western blot analysis
T1 sequence (whole entry): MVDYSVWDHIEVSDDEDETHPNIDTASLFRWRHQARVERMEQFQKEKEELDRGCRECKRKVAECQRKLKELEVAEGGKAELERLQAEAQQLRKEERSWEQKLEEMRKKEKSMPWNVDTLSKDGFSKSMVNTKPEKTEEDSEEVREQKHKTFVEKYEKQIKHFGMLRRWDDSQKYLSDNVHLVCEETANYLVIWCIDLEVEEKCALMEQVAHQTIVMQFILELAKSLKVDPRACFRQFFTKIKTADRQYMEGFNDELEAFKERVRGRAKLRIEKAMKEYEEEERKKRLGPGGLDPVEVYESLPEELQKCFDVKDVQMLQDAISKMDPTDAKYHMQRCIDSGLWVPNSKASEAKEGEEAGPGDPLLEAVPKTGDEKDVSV
Procedure, shortened: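 His-tagged kinase-dead HRI K199R made by TnT in reticulocyte lysate with [35S]methionine. After 10 min of synthesis, compound or DMSO (4% v/v) added, then 40 min more. Immunoadsorbed with anti-His-tag antibody on anti-mouse-IgG agarose. Washed four times in 10 mM PIPES pH 7.2, 100 mM NaCl. Co-adsorbed Hsp90, Hsp70 and Cdc37 read by SDS-PAGE and Western blot; plasmid-free lysate as nonspecific control.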

[2] = Effect on [35S]His-tagged HRI stability in heme-deficient reticulocyte lysate assessed as loss of [35S]His-tagged HRI at 80 uM after 45 mins by SDS-PAGE and autoradiography
Procedure, shortened: (§1)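 Wild-type [35S]His-tagged HRI made by coupled transcription-translation in reticulocyte lysate with [35S]methionine. Compound or DMSO (4% v/v) added after 20 min, then 10 min more. Sample diluted into 7 volumes of heme-deficient lysate (hemin 20 µM as reference) holding the same compound level, 45 min. HRI pulled down on NTA-Ni resin, 1 h on ice. SDS-PAGE and autoradiography; mobility shift and band densitometry as % of minus-heme control.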

[3] = Inhibition of Hsp90-mediated [35S]His-tagged HRI maturation in heme-deficient reticulocyte lysate at 80 uM after 45 mins by SDS-PAGE and autoradiography; procedure, shortened: as §1
[4] = Effect on [35S]His-tagged HRI stability in heme-deficient reticulocyte lysate assessed as loss of [35S]His-tagged HRI at 4 mM after 45 mins by SDS-PAGE and autoradiography; procedure, shortened: as §1
[5] = Inhibition of Hsp90-mediated [35S]His-tagged HRI maturation in heme-deficient reticulocyte lysate at 4 mM after 45 mins by SDS-PAGE and autoradiography; procedure, shortened: as §1
[6] = Inhibition of Hsp90-mediated [35S]His-tagged HRI maturation in heme-deficient reticulocyte lysate at 400 uM after 45 mins by SDS-PAGE and autoradiography
Procedure, shortened: (§2)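 [35S]His-tagged wild-type HRI was made by transcription-translation in reticulocyte lysate. Compound or 4% v/v DMSO was added at 20 min, followed by 10 min more. Samples were diluted into 7 volumes of heme-deficient lysate holding the same compound concentration; hemin-supplemented (20 µM) lysate was the reference. After 45 min, HRI was captured on Ni-NTA on ice for 1 h. Maturation was scored by mobility shift on SDS-PAGE and autoradiography.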

[7] = Effect on [35S]His-tagged HRI stability in heme-deficient reticulocyte lysate assessed as loss of [35S]His-tagged HRI at 400 uM after 45 mins by SDS-PAGE and autoradiography
[8] = Effect on [35S]His-tagged HRI stability in heme-deficient reticulocyte lysate assessed as loss of [35S]His-tagged HRI at 100 uM after 45 mins by SDS-PAGE and autoradiography
[9] = target: T1, Hsp90 co-chaperone Cdc37 (Homo sapiens); conditions: 100 uM
[10] = Inhibition of Hsp90-dependent refolding of luciferase in reticulocyte lysate by microplate reader
[11] = Inhibition of Hsp90-mediated [35S]His-tagged HRI maturation in heme-deficient reticulocyte lysate at 100 uM after 45 mins by SDS-PAGE and autoradiography; procedure, shortened: as §2
[12] = test system: HeLa; experiment: Antiproliferative activity against human HeLa cells assessed as inhibition of cell growth after 72 hrs by cell titer 96 assay; type: functional
Procedure, shortened: (§3)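 Cells seeded at 2000/well and left to attach overnight. HeLa was grown in MEM with non-essential amino acids, 2 mM glutamine and 10% FBS. SkBr3 was grown in DMEM/F12 (1:1) with penicillin/streptomycin and 10% FBS. Varying compound concentrations or 1% DMSO vehicle were added for 72 h at 37 °C. Tetrazolium reagent was added for 1 h, then A490 read; viability expressed as % of DMSO wells.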

[13] = target: T1, Hsp90 co-chaperone Cdc37 (Homo sapiens); conditions: 50 uM
[14] = target: T2, Heat shock protein HSP90 (Homo sapiens, UniProt P07900+P08238); experiment: Inhibition of Hsp90 in human SKBR3 cells assessed as Her2 degradation after 36 hrs by Western blot analysis; type: cell-based; conditions: SK-BR-3
Procedure, shortened: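 SkBr3 cells (1×10^6 per dish) were attached overnight, then exposed to the compound for 36 h. […] Her2 was Western blotted from 1 µg extract protein, with actin as loading control.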

[15] = target: T2, Heat shock protein HSP90; experiment: Inhibition of Hsp90 in human SKBR3 cells assessed as induction of Hsp70 expression after 36 hrs by Western blot analysis; type: cell-based; conditions: SK-BR-3
Procedure, shortened: (§4)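 Cells (1×10^6 per dish) were attached overnight, then exposed to the compound for 36 h. […] Extracts (10 µg protein) were Western blotted for Her2, Akt, Raf-1, Hsp90 and Hsp70, with actin as loading control.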

[16] = target: T2, Heat shock protein HSP90; experiment: Inhibition of Hsp90 in human MCF7 cells assessed as Akt degradation after 36 hrs by Western blot analysis; type: cell-based; procedure, shortened: as §4
[17] = target: T2, Heat shock protein HSP90; experiment: Inhibition of Hsp90 in human HeLa cells assessed as Akt degradation at 0.01 to 20 uM by Western blot analysis; type: cell-based; procedure, shortened: as §4
[18] = target: T2, Heat shock protein HSP90; experiment: Inhibition of Hsp90 in human MCF7 cells assessed as induction of Hsp90 expression after 36 hrs by Western blot analysis; type: cell-based; procedure, shortened: as §4
[19] = target: T2, Heat shock protein HSP90; experiment: Inhibition of Hsp90 in human HeLa cells assessed as Her2 degradation at 0.01 to 20 uM after 36 hrs by Western blot analysis; type: cell-based; procedure, shortened: as §4
[20] = target: T2, Heat shock protein HSP90; experiment: Binding affinity to human full length Hsp90 expressed in insect Sf9 cells by SPR analysis
Procedure, shortened: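 Full-length human Hsp90β from baculovirus-infected Sf9 cells was amine-coupled by EDC/NHS to a carboxyl SPR chip (about 2000 RU). Compound at 1.0–50 µM was injected in 10 mM PIPES pH 7.4, 300 mM NaCl, 2% DMSO at 15 µL/min, 25 °C. Measured in triplicate; ka, kd and KD were derived from curve fits.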

[21] = target: T2, Heat shock protein HSP90; experiment: Inhibition of Hsp90 in human MCF7 cells assessed as induction of Hsp70 expression after 36 hrs by Western blot analysis; type: cell-based; procedure, shortened: as §4
[22] = Inhibition of Hsp90-mediated [35S]His-tagged HRI maturation in heme-deficient reticulocyte lysate at 50 uM after 45 mins by SDS-PAGE and autoradiography; procedure, shortened: as §2
[23] = target: T2, Heat shock protein HSP90; experiment: Inhibition of Hsp90 in human MCF7 cells assessed as Her2 degradation after 36 hrs by Western blot analysis; type: cell-based; procedure, shortened: as §4
[24] = test system: SK-BR-3; experiment: Antiproliferative activity against human SKBR3 cells assessed as inhibition of cell growth after 72 hrs by cell titer 96 assay; type: functional; conditions: SK-BR-3, 72 h; procedure, shortened: as §3
[25] = target: T2, Heat shock protein HSP90; experiment: Inhibition of Hsp90 in human SKBR3 cells assessed as induction of Hsp90 expression after 36 hrs by Western blot analysis; type: cell-based; conditions: SK-BR-3; procedure, shortened: as §4
[26] = target: T2, Heat shock protein HSP90; experiment: Inhibition of Hsp90 in human HeLa cells assessed as Raf degradation at 0.01 to 20 uM after 36 hrs by Western blot analysis; type: cell-based; procedure, shortened: as §4
[27] = target: T2, Heat shock protein HSP90; experiment: Inhibition of Hsp90 in human SKBR3 cells assessed as Akt degradation after 36 hrs by Western blot analysis; type: cell-based; conditions: SK-BR-3; procedure, shortened: as §4
[28] = target: T2, Heat shock protein HSP90; experiment: Binding affinity to human Hsp90 N-terminal domain (1 to 241) expressed in Escherichia coli DE-3 Star cells by SPR analysis
[29] = target: T2, Heat shock protein HSP90; experiment: Inhibition of Hsp90 in human MCF7 cells assessed as Raf degradation after 36 hrs by Western blot analysis; type: cell-based; procedure, shortened: as §4
[30] = target: T2, Heat shock protein HSP90; experiment: Binding affinity to human Hsp90 C-terminal domain (531 to 732) expressed in Escherichia coli DE-3cstar cells by SPR analysis
Procedure, shortened: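 Hsp90 N-terminal (aa 1–241) or C-terminal (aa 531–732) domain was expressed in E. coli, Ni-NTA purified, His-tag TEV-cleaved, then gel-filtered and biotinylated for SPR. Analyte was injected in 10 mM PIPES pH 7.4, 300 mM NaCl, 2% DMSO at 15 µL/min, 25 °C. […] Triplicates; ka, kd and KD were derived from fits.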

[31] = target: T2, Heat shock protein HSP90; experiment: Binding affinity to human Hsp90 N-terminal domain (1 to 241) expressed in Escherichia coli DE-3 Star cells by SPR analysis in presence of 20 uM geldanamycin
[32] = Effect on [35S]His-tagged HRI stability in heme-deficient reticulocyte lysate assessed as loss of [35S]His-tagged HRI at 50 uM after 45 mins by SDS-PAGE and autoradiography
[33] = target: T2, Heat shock protein HSP90; experiment: Inhibition of Hsp90 in human SKBR3 cells assessed as Raf degradation after 36 hrs by Western blot analysis; type: cell-based; conditions: SK-BR-3; procedure, shortened: as §4
[34] = Inhibition of Hsp90-mediated [35S]His-tagged HRI maturation in heme-deficient reticulocyte lysate at 20 mM after 45 mins by SDS-PAGE and autoradiography; procedure, shortened: as §1
[35] = target: Hsp90 co-chaperone Cdc37 (Homo sapiens) (UniProt Q16543); conditions: 20 mM
[36] = Effect on [35S]His-tagged HRI stability in heme-deficient reticulocyte lysate assessed as loss of [35S]His-tagged HRI at 20 mM after 45 mins by SDS-PAGE and autoradiography; procedure, shortened: as §1

COC1=C2C[C@@H](C)C[C@H](OC)[C@H](O)[C@@H](C)/C=C(\C)[C@H](OC(N)=O)[C@@H](OC)/C=C\C=C(/C)C(=O)NC(=CC1=O)C2=O
Activity [1]: Active | Activity [2]: 0% | inhibition [3]: Active

CO[C@@H]1[C@@H](OC(N)=O)[C@@H](O)[C@H](Oc2ccc3c(O)c(NC(=O)c4ccc(O)c(CC=C(C)C)c4)c(=O)oc3c2C)OC1(C)C
Activity [4]: 90% | inhibition [5]: Active

CO[C@H]1[C@H](OC(=O)c2ccc(C)[nH]2)[C@H](O)[C@@H](Oc2ccc3c(O)c(NC(=O)c4c[nH]c(C(=O)Nc5c(O)c6ccc(O[C@H]7OC(C)(C)[C@@H](OC)[C@H](OC(=O)c8ccc(C)[nH]8)[C@@H]7O)c(C)c6oc5=O)c4C)c(=O)oc3c2C)OC1(C)C
inhibition [6]: Active | Activity [7]: 80%

CC1=C(O)C(=O)C=C2C1=CC=C1[C@@]2(C)CC[C@@]2(C)[C@@H]3C[C@](C)(C(=O)O)CC[C@]3(C)CC[C@]12C [CELASTROL]
Activity [8]: 40% | Activity [9]: inactive | IC50 [10]: 20 µM | inhibition [11]: Active

CC(C)=CCC[C@]1(C)C=Cc2c(O)c3c(c(CC=C(C)C)c2O1)O[C@]12C(=C[C@@H]4C[C@H]1C(C)(C)O[C@@]2(C/C=C(/C)C(=O)O)C4=O)C3=O [GAMBOGIC ACID]
GI50 [12]: 1.5 µM | Activity [13]: inactive | inhibition [14]: Dose-dependent effect | inhibition [15]: Dose-dependent effect | inhibition [16]: Dose-dependent effect | inhibition [17]: Active | inhibition [18]: Dose-dependent effect | inhibition [19]: Active | Kd [20]: 9.8 µM | inhibition [21]: Dose-dependent effect | inhibition [22]: inactive | inhibition [23]: Dose-dependent effect | IC50 [10]: 2 µM | GI50 [24]: 0.8 µM | inhibition [25]: Dose-dependent effect | inhibition [26]: Active | inhibition [27]: Dose-dependent effect | Kd [28]: 7.6 µM | inhibition [29]: Dose-dependent effect | Activity [30]: inactive | Kd [31]: 7 µM | Activity [32]: 10% | inhibition [33]: Dose-dependent effect

SODIUM MOLYBDATE
inhibition [34]: Active | Activity [35]: Active | Activity [36]: 10%
